Source: PubChem BioAssay
Most compounds without a hit are left out; they make up all but 2.5% or so of the library.
MEKK2 WT-MEK5 – raises or lowers MEK5 binding to wildtype human MEKK2 PB1 domain. bead flow cytometry, Alexa488-MEK5 binding to MEKK2 WT; actives lie on both sides. binding response (% of control), % at 10 µM. 1.1% of 290,000 active. AID 1531; in the data active = binding response below about 67% or above about 130%
ABCB1 inh – human ABCB1 inhibition, ABCG2 as counter-screen | CCRF-Adr cells, JC-1 efflux, flow cytometry | 0.067% of 190,000 active | inhibition, % at 6.6 µM; in the data active = inhibition above about 40%;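 also: 0% = vehicle and 100% = reference inhibitor; higher value means more JC-1 retained so stronger ABCB1 efflux block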
MEKK2 mut-MEK5 – signal of MEK5 binding to mutant human MEKK2 PB1 domain; bead flow cytometry, Alexa488-MEK5 binding to MEKK2 mutant; percent response, % at 10 µM; 0.35% of 290,000 active; AID 1530; in the data active = percent response above about 24%, passing the limit was not always enough
MEKK3 PB1 HTS – modulators (inhibitors or enhancers) of MEK5 binding to human MEKK3 PB1 domain. binding response (% of control), % at 10 µM. Q99759. bead-based flow cytometry, Alexa488-MEK5 binding to MEKK3; actives lie on both sides; 0 = blocked by unlabeled MEK5, 100 = vehicle. 1.4% of 290,000 active;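 active = binding response more than 3 SD above or below the average of its plate-row segment, actives on both sides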;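 also: Alexa488 bead fluorescence after subtracting the streptavidin-only scavenger bead signal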
ABCG2 block – blocks JC-1 efflux by human ABCG2 transporter. AID 1325. 0.1% of 190,000 active. IgMXP3 cells, flow cytometry. inhibition, % at 6.6 µM;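 active = inhibition above 80%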;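 also: 0% = DMSO and 100% = nicardipine control wells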
Target sequence (Q9UNQ0 whole entry, looked up): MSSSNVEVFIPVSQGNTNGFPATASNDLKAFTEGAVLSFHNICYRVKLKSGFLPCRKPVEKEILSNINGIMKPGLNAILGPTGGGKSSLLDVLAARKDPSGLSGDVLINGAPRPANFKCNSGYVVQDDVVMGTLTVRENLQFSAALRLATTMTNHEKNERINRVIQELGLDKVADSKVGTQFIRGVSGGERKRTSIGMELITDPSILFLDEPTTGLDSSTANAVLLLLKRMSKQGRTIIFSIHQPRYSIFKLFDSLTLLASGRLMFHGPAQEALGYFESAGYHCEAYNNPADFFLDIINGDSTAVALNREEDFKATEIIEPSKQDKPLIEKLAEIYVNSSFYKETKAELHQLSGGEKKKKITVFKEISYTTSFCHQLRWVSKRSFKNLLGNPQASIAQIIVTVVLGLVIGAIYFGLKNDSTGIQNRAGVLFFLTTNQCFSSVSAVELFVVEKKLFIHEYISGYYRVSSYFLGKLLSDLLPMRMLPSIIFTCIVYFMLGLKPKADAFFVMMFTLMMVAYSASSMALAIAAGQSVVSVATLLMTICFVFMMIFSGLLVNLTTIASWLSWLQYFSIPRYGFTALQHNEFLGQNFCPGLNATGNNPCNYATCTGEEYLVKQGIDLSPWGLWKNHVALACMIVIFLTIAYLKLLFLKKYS
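Incubation: cells with compound and JC-1, 10 min at 25 °C, rotating, no wash / Test system: IgMXP3 (ABCG2) plus far-red-tagged CCRF-Adr (ABCB1) cells / Compound dosing: one concentration, 6.6 µM final / Also added: JC-1 fluorescent substrate / Evaluation: efflux inhibition in percent versus controls / Detection: flow cytometry, 530 nm JC-1 signal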
Efflux pump inh – antifungal efflux pump inhibition, Nile Red retention. S. cerevisiae Candida pump triplex. AID 485275. 0.44% of 330,000 active. inhibition, % at 10 µM;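 active = plate passing quality check with inhibition over a set limit, or well fluorescence over plate mean plus 4 SD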;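 also: Nile Red retained in pooled yeast measured as flow cytometry median fluorescence; 0% = buffer negative control and 100% = Enniatin B positive control; higher means more Nile Red kept so more efflux inhibition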
MEKK2wt confirm – raises or lowers MEK5 binding to wildtype human MEKK2, retest; 2.4% of 5,900 active; bead flow cytometry, Alexa488-MEK5 binding to MEKK2 WT; actives lie on both sides; AID 1892; binding response (% of control), % at 10 µM; shares compounds with MEKK3 PB1 HTS; in the data active = binding response below about 16% or above about 210%; inactive = in between
MEKK2mut-MEK5 – signal of MEK5 binding to mutant human MEKK2, retest. AID 1893. 2% of 5,900 active. bead flow cytometry, Alexa488-MEK5 binding to MEKK2 mutant. percent response, % at 10 µM. shares compounds with MEKK3 PB1 HTS; in the data active = percent response mostly above about 71%, no sharp cut-off; inactive = mostly below about 38%;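 also: higher means compound restores mutant binding toward wildtype level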
MEKK3-MEK5 inh – MEKK3-MEK5 PB1 inhibition, single concentration confirmation; bead flow cytometry, Alexa488-MEK5 binding to MEKK3; hits give low values; binding response (% of control), % at 10 µM; shares compounds with MEKK3 PB1 HTS; 1.8% of 5,900 active;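 active = binding response below 72% of control, or above a set upper limit, though filed actives all read lower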;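 also: 100% = DMSO only wells and 0% = binding blocked by excess unlabeled MEK5; lower values mean stronger disruption of MEK5 binding to MEKK3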
* hit, by the source's call; · = no result given; [ ] = dose if it differs, or a comment.

SMILES	MEKK2 WT-MEK5	ABCB1 inh	MEKK2 mut-MEK5	MEKK3 PB1 HTS	ABCG2 block	Efflux pump inh	MEKK2wt confirm	MEKK2mut-MEK5	MEKK3-MEK5 inh
CS(=O)(=O)N(CC(=O)N1CCCCC1)c1ccc(Cl)c(C(F)(F)F)c1	71*[inhibitor]	0	2	97	0	0	98	0	101
Cc1cc(Cl)ccc1OCC(=O)NC(=S)Nc1ccccc1N1CCOCC1	102	0	-1	148*	2	0	97	-2	103
CN1CCCN(C(=O)c2c(F)cccc2Cl)CC1	100	·	2	102	·	0	·	·	·
CNC[C@H](CC1CCCCC1)NC[C@H](CO)NCCc1cccc(C(F)(F)F)c1	152*	·	6	104	·	0	156	39	109
COc1ccc(C(O)(C(=O)NNc2ccc(C)cc2)c2cccs2)cc1 (stereo not drawn)	115	-1	5	122*	-1	0	101	-1	106
O=C(CNc1ccccc1)N/N=C/c1ccc2c(c1)OCO2	104	0	-1	135*	6	0	105	5	103
N#Cc1cnc2ncnn2c1-c1ccccc1	98	1	0	104	13	0	·	·	·
Cc1ccc(-c2csc(=S)n2CC(=O)OCC(=O)NCc2ccco2)cc1	101	1	8	107	2	0	·	·	·
COc1ccc(C(c2nnnn2CC2CCCO2)N2CCN(c3cccc(C)c3C)CC2)cc1 (stereo not drawn)	116	1	15	122*	3	0	106	2	107
Cc1coc2c(C)c3oc(=O)c(CCC(=O)N4CCC(C(=O)NCCCC(=O)O)(c5ccccc5)CC4)c(C)c3cc12	103	·	2	100	·	0	·	·	·
O=S(=O)(Cc1ccc(Cl)cc1)N1CCCC1	92	0	-6	95	55	0	·	·	·
Cc1cc[n+](CC(=O)c2ccc3c(c2)OCCO3)cc1	111	1	18	105	11	0	·	·	·
Clc1ccc(OCCOCCOc2cccc3cccnc23)c(Br)c1	109	1	1	137*	17	3	111	16	114
COc1ccc(-c2cc(C(F)(F)F)nc(N3CCOCC3)n2)cc1	102	0	8	100	2	0	·	·	·
CCc1ccc(C(=O)Nc2cc(S(=O)(=O)N3CCOCC3)ccc2N2CCOCC2)cc1	·	·	·	·	·	0	·	·	·
CCOc1cc(C2C(C#N)=C(N)Oc3n[nH]c(-c4ccccc4)c32)ccc1O (stereo not drawn)	113	-2	8	125*	-3	0	99	-4	101
CN(Cc1ccccc1)CC(O)COc1ccc(CNCCc2ccncc2)cc1 (stereo not drawn)	115	0	-3	100	0	0	·	·	·
Cc1ccc(S(=O)(=O)N2CCN(S(=O)(=O)c3ccccc3Br)CC2)cc1	·	·	·	·	·	0	·	·	·
CCc1ccc(C(=O)COC(=O)c2cccnc2Cl)cc1	74	0	-16	72*[inhibitor]	9	0	100	-3	103
O=C(CN1CCN(Cc2ccccc2Cl)C1=O)NCCCN1CCOCC1	100	·	0	100	·	0	·	·	·
Cc1cn2c(N)c(C=C3C=C(Cl)C(=O)C(Cl)=C3)c(=O)nc2s1	50*[inhibitor]	5	-76	94	4	·	99	-14	103
O=C(CN(Cc1ccco1)C(=O)c1cccc(Cl)c1)Nc1c(Cl)cc(Cl)cc1Cl	117	1	4	122*	2	0	102	3	104
N/C(Cc1ccc([N+](=O)[O-])cc1)=N\OC(=O)Cc1ccccc1	98	0	-1	53*[inhibitor]	1	0	101	1	97
CCN(CC)c1ccc(C=Nc2cccnc2Cl)c(O)c1	66*[inhibitor]	·	-5	92	·	0	97	2	102
CCc1nnc(NC(=O)CN2C(=O)/C(=C/c3cc(OC)c(OC)c(OC)c3)SC2=S)s1	95	-2	1	159*	-12	0	88	-5	100
SMILES	MEKK2 WT-MEK5	ABCB1 inh	MEKK2 mut-MEK5	MEKK3 PB1 HTS	ABCG2 block	Efflux pump inh	MEKK2wt confirm	MEKK2mut-MEK5	MEKK3-MEK5 inh
Cc1noc(C)c1COc1ccc(C(=O)OCC(=O)Nc2c(C)n(C)n(-c3ccccc3)c2=O)cc1	97	0	1	97	0	0	·	·	·
O=C(CN1C(=O)CSc2ccc(S(=O)(=O)N3CCOCC3)cc21)NCCCN1CCCCC1	107	·	6	104	·	0	·	·	·
O=C1NC[C@@H](Cc2ccc(O)cc2)N(CCc2cccc3ccccc23)C1=O	90	·	5	96	·	0	·	·	·
CCOC(=O)CNC(=O)Nc1nnc(-c2ccc(OCC)cc2)o1	56	0	-11	48*[inhibitor]	36	0	97	-1	100
Cc1cc(NC(=O)Cc2ccccc2)ccc1NC(=O)c1cccs1	96	0	-6	102	0	0	·	·	·
Brc1ccc(C2=Nn3c(Cn4nnc5ccccc54)nnc3SC2)cc1	94	·	-4	94	·	0	·	·	·
COc1cccc(C2N=C(c3ccccc3C)NO2)c1OC (stereo not drawn)	108	·	10	106	·	0	·	·	·
COC(=O)CC1C(=O)NCCN1C(=O)CSc1nnc(Nc2ccc(OC)cc2)s1 (stereo not drawn)	109	0	4	122*	1	0	98	-10	99
CC(C)(C)C(=O)OCc1nc(-c2ccc(F)cc2)cs1	44*[inhibitor]	·	-24	54	·	0	94	-11	95
CCC1CCCCN1CCCNC(=O)C1CCN(c2ncnc3c2nc2n3CCCCC2)CC1 (stereo not drawn)	100	·	-1	97	·	0	·	·	·
S=C(Nc1ccc(Br)cc1Cl)N1CCCC1	104	·	4	102	·	0	·	·	·
CN1C(=O)/C(=C/c2ccccc2Cl)Sc2ccc(C(=O)N3CCCC3)cc21	101	·	3	106	·	0	·	·	·
FC(F)(F)c1nnc2ccc(N3CCCCCC3)nn12	91	-4	-14	81*[inhibitor]	-3	0	98	-2	100
O=C(NC1CCS(=O)(=O)C1)/C(=C\c1ccccc1)NC(=O)c1ccccc1 (stereo not drawn)	108	0	0	147*	-1	0	105	7	106
Cc1cc2cc(CNC(=S)NC3CCCCC3)ccc2[nH]1	108	0	-1	115	-1	0	·	·	·
